Measured values: ChEMBL document CHEMBL4616614, “Discovery of thieno[2,3-d]pyrimidin-4(3H)-one derivatives as a new class of ROCK inhibitors” (Bioorg Med Chem Lett, 2020)

Assays:
[1] = molecular target: Rho-associated protein kinase 1 (Homo sapiens, UniProt Q13464); experiment: Inhibition of recombinant human ROCK1 (17 to 535 residues) using KEAKEKRQEQIAKRRRLSSLRASTSKSGGSQK as substrate incubated for 40 mins in presence of [gamma-33P]ATP by radiometric scintillation assay
Outline: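 IC50 values determined through a commercial kinase profiling service, with ATP at 10 µM.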

[2] = molecular target: Rho-associated protein kinase 2 (Homo sapiens, UniProt O75116); experiment: Inhibition of recombinant human ROCK2 (11 to 552 residues) using KEAKEKRQEQIAKRRRLSSLRASTSKSGGSQK as substrate incubated for 40 mins in presence of [gamma-33P]ATP by radiometric scintillation assay
Chain of Rho-associated protein kinase 2 (O75116 whole entry, the tested form may be a part): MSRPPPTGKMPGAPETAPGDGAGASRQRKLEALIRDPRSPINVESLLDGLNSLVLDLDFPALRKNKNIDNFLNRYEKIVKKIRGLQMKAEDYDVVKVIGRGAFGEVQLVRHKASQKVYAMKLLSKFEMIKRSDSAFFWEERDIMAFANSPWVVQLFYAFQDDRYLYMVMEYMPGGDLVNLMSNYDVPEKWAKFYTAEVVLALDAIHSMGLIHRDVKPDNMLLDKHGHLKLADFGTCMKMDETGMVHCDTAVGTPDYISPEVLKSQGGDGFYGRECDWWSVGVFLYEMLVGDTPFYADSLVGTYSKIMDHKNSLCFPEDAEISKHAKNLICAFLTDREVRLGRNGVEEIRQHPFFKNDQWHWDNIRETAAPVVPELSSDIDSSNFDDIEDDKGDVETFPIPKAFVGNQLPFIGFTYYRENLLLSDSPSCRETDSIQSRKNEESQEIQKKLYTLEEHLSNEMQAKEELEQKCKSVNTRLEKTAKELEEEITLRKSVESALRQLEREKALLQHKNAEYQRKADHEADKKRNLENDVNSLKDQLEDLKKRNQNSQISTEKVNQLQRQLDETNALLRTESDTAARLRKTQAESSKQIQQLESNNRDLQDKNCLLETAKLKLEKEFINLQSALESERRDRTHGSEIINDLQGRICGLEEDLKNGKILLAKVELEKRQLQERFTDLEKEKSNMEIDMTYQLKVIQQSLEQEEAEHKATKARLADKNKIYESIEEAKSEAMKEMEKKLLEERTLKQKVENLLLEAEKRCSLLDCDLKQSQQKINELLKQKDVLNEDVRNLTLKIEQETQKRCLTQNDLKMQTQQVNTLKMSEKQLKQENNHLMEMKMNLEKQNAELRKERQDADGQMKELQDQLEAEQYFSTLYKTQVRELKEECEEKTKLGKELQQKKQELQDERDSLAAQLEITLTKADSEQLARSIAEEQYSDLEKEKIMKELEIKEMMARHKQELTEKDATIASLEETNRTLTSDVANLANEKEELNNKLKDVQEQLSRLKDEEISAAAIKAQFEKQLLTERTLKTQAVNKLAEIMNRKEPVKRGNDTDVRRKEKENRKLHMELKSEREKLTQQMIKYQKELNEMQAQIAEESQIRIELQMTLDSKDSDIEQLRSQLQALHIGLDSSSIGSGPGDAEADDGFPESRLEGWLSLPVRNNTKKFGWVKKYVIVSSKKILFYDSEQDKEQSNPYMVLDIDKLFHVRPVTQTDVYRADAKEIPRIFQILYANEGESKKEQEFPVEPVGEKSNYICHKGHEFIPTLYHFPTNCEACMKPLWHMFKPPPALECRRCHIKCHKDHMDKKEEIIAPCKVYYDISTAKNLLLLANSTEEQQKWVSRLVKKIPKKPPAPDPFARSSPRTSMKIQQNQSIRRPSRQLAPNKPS

Chain of Rho-associated protein kinase 1 (Q13464 whole entry, the tested form may be a part): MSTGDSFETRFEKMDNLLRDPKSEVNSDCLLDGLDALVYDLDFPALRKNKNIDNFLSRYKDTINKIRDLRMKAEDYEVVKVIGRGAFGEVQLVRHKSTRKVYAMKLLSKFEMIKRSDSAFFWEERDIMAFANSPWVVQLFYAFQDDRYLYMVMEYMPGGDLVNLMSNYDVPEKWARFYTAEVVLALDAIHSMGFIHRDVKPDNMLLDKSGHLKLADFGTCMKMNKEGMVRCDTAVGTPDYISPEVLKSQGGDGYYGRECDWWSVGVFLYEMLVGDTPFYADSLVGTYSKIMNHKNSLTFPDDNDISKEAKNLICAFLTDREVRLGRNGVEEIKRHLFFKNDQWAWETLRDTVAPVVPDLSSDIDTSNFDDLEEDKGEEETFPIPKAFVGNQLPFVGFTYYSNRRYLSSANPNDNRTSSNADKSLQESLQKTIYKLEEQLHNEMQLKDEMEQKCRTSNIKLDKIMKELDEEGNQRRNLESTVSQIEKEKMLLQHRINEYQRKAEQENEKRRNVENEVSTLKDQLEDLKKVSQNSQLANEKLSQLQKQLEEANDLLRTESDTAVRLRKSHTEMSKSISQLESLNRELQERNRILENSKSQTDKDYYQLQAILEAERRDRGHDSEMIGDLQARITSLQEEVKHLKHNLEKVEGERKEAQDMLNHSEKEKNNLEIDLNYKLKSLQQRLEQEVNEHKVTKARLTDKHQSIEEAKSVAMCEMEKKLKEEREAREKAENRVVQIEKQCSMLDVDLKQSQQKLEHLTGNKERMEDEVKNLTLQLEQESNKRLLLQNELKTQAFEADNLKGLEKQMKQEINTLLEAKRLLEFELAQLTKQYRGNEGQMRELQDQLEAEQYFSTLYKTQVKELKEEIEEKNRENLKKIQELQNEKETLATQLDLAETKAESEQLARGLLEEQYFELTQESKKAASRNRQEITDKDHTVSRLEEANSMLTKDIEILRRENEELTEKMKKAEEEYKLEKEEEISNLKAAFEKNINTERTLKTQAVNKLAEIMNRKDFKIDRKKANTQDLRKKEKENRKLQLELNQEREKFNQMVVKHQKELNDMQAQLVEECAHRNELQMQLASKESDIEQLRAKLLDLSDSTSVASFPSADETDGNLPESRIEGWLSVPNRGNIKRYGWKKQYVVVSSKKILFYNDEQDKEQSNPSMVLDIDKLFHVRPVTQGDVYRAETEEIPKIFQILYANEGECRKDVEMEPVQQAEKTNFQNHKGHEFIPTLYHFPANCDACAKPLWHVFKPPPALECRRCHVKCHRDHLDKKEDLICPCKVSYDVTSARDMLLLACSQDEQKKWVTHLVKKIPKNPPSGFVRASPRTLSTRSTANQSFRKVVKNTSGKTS

SMILES | IC50 [1] [nM] | IC50 [2] [nM]
COc1cccc(Cn2cnc3sc(-c4cccnc4)cc3c2=O)c1 | > 10000 | 3480
COc1cccc(Cn2cnc3sc(-c4ccc(N)nc4)cc3c2=O)c1 | > 10000 | > 10000
COc1cc(Cn2cnc3sc(-c4ccnc5[nH]ccc45)cc3c2=O)cc(OC)c1 | 74 | 4
COc1cccc(Cn2cnc3sc(-c4ccc(-c5ccncc5)cc4)cc3c2=O)c1 | > 10000 | > 10000
COc1cccc(Cn2cnc3sc(-c4ccc5[nH]ncc5c4)cc3c2=O)c1 | 20 | 2
COc1ccc(Cn2cnc3sc(-c4ccnc(N)c4)cc3c2=O)cc1OC | > 10000 | 219
COc1ccc(Cn2cnc3sc(-c4ccnc5[nH]ccc45)cc3c2=O)cc1 | 13 | 2
COc1cccc(Cn2cnc3sc(-c4ccnc5[nH]ccc45)cc3c2=O)c1 | 4 | 1
COc1cccc(Cn2cnc3sc(-c4cccc5[nH]ccc45)cc3c2=O)c1 | > 10000 | 583
Nc1cc(-c2cc3c(=O)n(Cc4cccc(C(F)(F)F)c4)cnc3s2)ccn1 | 490 | 25
COc1cccc(Cn2ccc3cc(-c4ccc5[nH]ncc5c4)ccc3c2=O)c1 | 1880 | 107
COc1cccc(Cn2cnc3cc(-c4ccc5[nH]ncc5c4)ccc3c2=O)c1 | 3110 | 88
COc1cccc(Cn2cnc3sc(-c4ccncc4)cc3c2=O)c1 | 45 | 6
COc1cccc(Cn2cnc3sc(-c4ccnc(OC)c4)cc3c2=O)c1 | > 10000 | 6910
COc1cccc(CN2CCc3cc(-c4ccc5[nH]ncc5c4)ccc3C2=O)c1 | 2060 | 632
COc1cccc(Cn2cnc3sc(-c4ccnc(C)c4)cc3c2=O)c1 | 2510 | 42
COc1ccc(Cn2cnc3sc(-c4ccnc(N)c4)cc3c2=O)cc1 | 1440 | 46
O=c1c2cc(-c3ccnc4[nH]ccc34)sc2ncn1Cc1cccc(F)c1 | 13 | 1
COc1cccc(Cn2ncc3cc(-c4ccc5[nH]ncc5c4)ccc3c2=O)c1 | > 10000 | 398
COc1cccc(Cn2cnc3sc(-c4ccnc(Cl)c4)cc3c2=O)c1 | > 10000 | 501
COc1ccc(Cn2cnc3sc(-c4ccnc5[nH]ccc45)cc3c2=O)cc1OC | 25 | 4
O=c1c2cc(-c3ccnc4[nH]ccc34)sc2ncn1Cc1cccc(C(F)(F)F)c1 | 110 | 7
COc1cccc(Cn2cnc3sc(-c4ccnc(N)c4)cc3c2=O)c1 | 18 | 1
Nc1cc(-c2cc3c(=O)n(Cc4cccc(F)c4)cnc3s2)ccn1 | 34 | 5
COc1cccc(Cn2cnc3sc(-c4ccnc(F)c4)cc3c2=O)c1 | 1050 | 83
COc1cc(Cn2cnc3sc(-c4ccnc(N)c4)cc3c2=O)cc(OC)c1 | > 10000 | 58
